Measurements pooled from the literature.
Each line is one published result; the experiments were not run side by side.

Compound	target or system	assay	test system	conditions	measurement	result
COc1ccc(F)cc1C(=O)NCc1ccc(-c2nn([C@@H](C)C(F)(F)F)c(N)c2C(N)=O)cc1			male human, plasma	oral, 200 mg, single dose	AUC(0-inf)	105000 ng·h/mL
CC(=O)O[C@H]1C(=O)[C@@]2(C)[C@H]([C@H](OC(=O)c3ccccc3)[C@]3(O)C[C@H](OC(=O)[C@H](O)[C@@H](NC(=O)c4ccccc4)c4ccccc4)C(C)=C1C3(C)C)[C@]1(OC(C)=O)CO[C@@H]1C[C@@H]2O	CHP-212	cell growth or viability, SRB		1.524 nM	viability	89.8%
CC(=O)N(C)[C@H]1CCN(C(=O)c2cnc3c(c2)C[C@](C)(c2ccc(F)cc2)N3)C1			male human, plasma	oral, 30 mg, multiple doses, once daily, steady state	AUC(0-t)	3.63 µM·h
O=C(COc1ccc(Cl)cc1)NC12CC(c3nnc([C@H]4C[C@@H](OC(F)(F)F)C4)o3)(C1)C2			human, plasma	oral, 260 mg, multiple doses, once daily, steady state, healthy volunteers	AUC	296 µM·h
NCc1cc2c(cc1F)C(=O)N(C1CCC(=O)NC1=O)C2 (stereo not shown)			male cynomolgus monkey, plasma	oral, 0.3 mg/kg, 2 h	concentration	1.07 ng/mL
CC(C)n1c(C2CCNCC2)nc2c([N+](=O)[O-])c(Br)c(Br)cc21			human, plasma	oral, 100 mg, patients	AUC(0-t)	952 ng·h/mL
COc1ccc2c(c1)CN(C(=O)CCN1CCC(Cc3ccccc3)CC1)CC[S@@+]2[O-]			male human, plasma	intravenous, 0.01 mg/kg, healthy volunteers	AUC(0-t)	45.2 ng·h/mL
O=C(O)COc1cccc(-c2nc(Nc3ccc4[nH]ncc4c3)c3ccccc3n2)c1	Organic anion transporter 3 (SLC22A8, Homo sapiens, UniProt Q8TCC7)	transporter uptake, inhibitor, radiometric			IC50	15.9 µM
CNC(=O)c1cc(Oc2ccc(NC(=O)Nc3ccc(Cl)c(C(F)(F)F)c3)cc2)ccn1	WISH	cell growth or viability, MTT		3.125 µM, 24 h	viability	86.2%
CC(C)C[C@H](NC(=O)[C@H](Cc1ccccc1)NC(=O)c1cnccn1)B(O)O	CHP-212	cell growth or viability, SRB		4.572 nM	viability	102%
